Here are results for 6 compounds from ChEMBL document CHEMBL3792345, “Isoquinoline-1,3-diones as Selective Inhibitors of Tyrosyl DNA Phosphodiesterase II (TDP2)” (J Med Chem, 2016).

The target of assay [1] is T1, Tyrosyl-DNA phosphodiesterase 2 (Homo sapiens, UniProt O95551).
T1 sequence (O95551 whole entry): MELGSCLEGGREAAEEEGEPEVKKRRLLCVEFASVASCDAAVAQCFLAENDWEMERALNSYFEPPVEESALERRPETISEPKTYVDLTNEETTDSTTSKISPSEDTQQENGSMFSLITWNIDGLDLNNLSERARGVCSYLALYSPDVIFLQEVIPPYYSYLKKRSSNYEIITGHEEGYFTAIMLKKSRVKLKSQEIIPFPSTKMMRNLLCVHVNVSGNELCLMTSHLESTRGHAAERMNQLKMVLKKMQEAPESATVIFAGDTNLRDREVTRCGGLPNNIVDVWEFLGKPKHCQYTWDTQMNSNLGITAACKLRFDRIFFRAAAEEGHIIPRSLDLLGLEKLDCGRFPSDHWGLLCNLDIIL
As to the kind of experiment: Inhibition of recombinant human TDP2 using 18-mer single stranded oligonucleotide DNA as substrate incubated for 15 mins by PAGE assay. The method in brief:
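1 nM TY18 substrate (α³²P-cordycepin-3′-labelled 18-mer ssDNA) with 25 pM recombinant human TDP2, 15 min at room temperature in LMP2 buffer (pH 7.5, 5 mM MgCl₂). Dose–response at 1.4, 4.1, 12.3, 37, 111 μM, resolved on gels. IC50 is mean ± SD of at least three independent experiments.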

Assay [2] concerns the target T2, Tyrosyl-DNA phosphodiesterase 1 (Homo sapiens, UniProt Q9NUW8). The assay is described as follows: Inhibition of recombinant TDP1 (unknown origin) using 5'-[32P]-labeled single stranded oligonucleotide DNA containing 3'-phophotyrosine (N14Y) as substrate incubated for 15 mins by PAGE assay.
For assay [3], the target named is T2, Tyrosyl-DNA phosphodiesterase 1. The assay is described as follows: Inhibition of recombinant TDP1 (unknown origin) using 5'-[32P]-labeled single stranded oligonucleotide DNA containing 3'-phophotyrosine (N14Y) as substrate at 111 uM incubated for 15 mins by PAGE assay.
The target of assay [4] is T1, Tyrosyl-DNA phosphodiesterase 2. The assay is described as follows: Inhibition of human TDP2 expressed in DT40 cells (TDP2-knockout) using 18-mer single stranded oligonucleotide DNA as substrate incubated for 15 mins by PAGE assay. The method in brief: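 Extract from 1 × 10⁷ TDP2−/− DT40 cells complemented with human TDP2, prepared as the TDP1 extracts. 1 nM TY18 substrate (α³²P-cordycepin-3′-labelled 18-mer) with 5 μg/mL extract ± inhibitor, 15 min at room temperature. Products resolved on gel.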

Assay [5] can be described thus: Cytotoxicity against chicken DT40 knockout cells expressing human TDP2 after 72 hrs by ATPlite assay. It is filed as functional. As to conditions: Gallus gallus, DT40, 72 h. The method in brief: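 DT40 cells lacking endogenous TDP2 and complemented with human TDP2, following an earlier protocol. For synergy, the compound was combined with different etoposide concentrations.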
On the technique in general: Cellular ATP, detected with luciferase, serves as a proxy for viable cell number.

For a further assay, the species on record is Gallus gallus. The assay is described as follows: Potentiation of ETP-induced cytotoxicity against chicken DT40 knockout cells expressing human TDP2 after 72 hrs by ATPlite assay. It counts as functional, cell-based. The method in brief:
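DT40 cells lacking endogenous TDP2 and complemented with human TDP2, following an earlier protocol. CC90 is the concentration killing 90% of cells, measured without etoposide. For synergy, the compound was combined with different etoposide concentrations.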

For assay [6], the target named is T2, Tyrosyl-DNA phosphodiesterase 1. The assay is described as follows: Inhibition of human TDP1 expressed in DT40 cells (TDP1-knockout) using N14Y single stranded oligonucleotide DNA as substrate incubated for 15 mins by PAGE assay.

Each structure is given as a SMILES string. Activity calls are given as the source filed them. Unless noted, the rule behind the calls is not given here.

T2 sequence (Q9NUW8 whole entry): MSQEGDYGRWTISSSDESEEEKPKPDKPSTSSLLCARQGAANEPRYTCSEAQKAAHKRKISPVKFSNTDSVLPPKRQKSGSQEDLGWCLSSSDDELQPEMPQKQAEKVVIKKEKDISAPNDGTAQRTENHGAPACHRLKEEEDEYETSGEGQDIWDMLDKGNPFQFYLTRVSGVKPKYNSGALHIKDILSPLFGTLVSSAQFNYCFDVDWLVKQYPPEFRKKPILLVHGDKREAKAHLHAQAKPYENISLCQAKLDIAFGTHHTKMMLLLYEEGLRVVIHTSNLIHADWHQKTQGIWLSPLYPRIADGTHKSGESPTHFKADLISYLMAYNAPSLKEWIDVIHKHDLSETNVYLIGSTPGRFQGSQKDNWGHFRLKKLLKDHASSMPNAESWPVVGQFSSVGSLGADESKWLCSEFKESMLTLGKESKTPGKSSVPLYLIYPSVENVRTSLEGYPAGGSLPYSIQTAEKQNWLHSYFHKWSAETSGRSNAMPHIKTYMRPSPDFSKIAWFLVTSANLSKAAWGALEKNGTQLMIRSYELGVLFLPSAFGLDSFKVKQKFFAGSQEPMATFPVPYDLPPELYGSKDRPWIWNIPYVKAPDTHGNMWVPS

In the case of `O=C1Cc2cc(-c3ccco3)ccc2C(=O)N1O`, the IC50 in assay [1] and in assay [2] was more than 111 µM throughout.

As to `O=C1Cc2cc(-c3nc4ccccc4s3)ccc2C(=O)N1`, the IC50 (usually the concentration at which inhibition is half-maximal) was 5.1 µM in assay [1] and 11 µM in assay [4]. Besides, the inhibition entry in assay [3] is “inactive”. For the same compound, in assay [5], the CC90 amounted to 12 µM. The outcome in the assay filed under Gallus gallus was inactive.

As for `O=C1Cc2ccc(C(=O)O)cc2C(=O)N1`, the IC50 in assay [1] turned out to be 3 µM; in assay [4] it was 5.2 µM. Besides, the inhibition entry in assay [3] is “inactive”. The compound also gave a CC90 in assay [5] of more than 50 µM. In the assay filed under Gallus gallus, the outcome was inactive.

With `O=C1Cc2cc(I)ccc2C(=O)N1`, the figures for the IC50 in assay [1] and in assay [4] were 7.6 µM and 9.3 µM, respectively. The inhibition result in assay [3] is “inactive”. The compound also displayed a CC90 in assay [5] of 9.5 µM. In addition, the result in the assay filed under Gallus gallus was inactive.

In the case of `O=C1Cc2cc(-c3ccco3)ccc2C(=O)N1`, the concentration for half-maximal inhibition (IC50) is 10 µM in assay [1], more than 111 µM in assay [2], 25 µM in assay [4] and more than 111 µM in assay [6]. Further, the outcome in the assay filed under Gallus gallus was inactive.

For `O=C1Cc2cc(-c3ccccc3)ccc2C(=O)N1`, the IC50 is 23 µM in assay [1] and more than 111 µM in assay [4]. The inhibition entry in assay [3] was “inactive”.
